ChEMBL document CHEMBL1139348, “Identification and optimization of a novel inhibitor of mitochondrial calpain 10” (J Med Chem, 2009)
The source made the active and inactive calls. No cut-off for these calls is given here. Where a SMILES comes first, the peptide text is derived from it. The star is where a group is joined. X1 = COc1ccc(S*)cc1; SEt = CCS*

What was measured:
[1] = Inhibition of calpain-10 in rabbit mitochondrial matrix fractions by spectrofluorimetry; parameters: species or system Oryctolagus cuniculus
How it was run: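 Matrix fraction from Percoll/sucrose-purified rabbit renal cortical mitochondria, stored at -80°C. Matrix added to activity buffer, then inhibitor at various concentrations and sLLVY-AMC (50 µM); AMC hydrolysis followed spectrofluorometrically under linear conditions. IC50 from means of at least 3 separate experiments.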

[2] = species on record: Oryctolagus cuniculus; assay: Inhibition of calpain-10 in rabbit mitochondrial matrix fractions at 1 uM preincubated for 5 mins in presence of 1 mM dithiothreitol by spectrofluorimetry
How it was run: (§1)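 Rabbit renal mitochondrial matrix preincubated 15 min with inhibitor (1 µM), activity on sLLVY-AMC measured 5 min; then BME (1 mM) or DTT (1 mM) added for 5 min and AMC release monitored for another 5 min. Mean and SE, n ≥ 3.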

[3] = species on record: Oryctolagus cuniculus; assay: Inhibition of calpain-10 in rabbit mitochondrial matrix fractions at 1 uM preincubated for 5 mins by spectrofluorimetry
[4] = species on record: Oryctolagus cuniculus; assay: Inhibition of calpain-10 in rabbit mitochondrial matrix fractions at 1 uM preincubated for 5 mins in presence of 1 mM beta-mercaptoethanol by spectrofluorimetry; how it was run: as §1

Structure (SMILES)	IC50 [1] [nM]	also measured
CSC[C@H](N)C(=O)N[C@@H](Cc1ccc(O)cc1)C(=O)NCC(=O)N[C@@H](C)C(=O)N[C@@H](CCCCN)C(=O)O (H-C(Me)YGAK-OH)	> 100000	–
CCSSC[C@H](N)C(=O)N[C@@H](Cc1ccc(O)cc1)C(=O)NCC(=O)N[C@@H](C)C(=O)N[C@@H](CCCCN)C(=O)O (H-C(SEt)YGAK-OH)	2000	–
C[C@H](NC(=O)CNC(=O)[C@H](C)NC(=O)[C@@H](N)CS)C(=O)N[C@@H](CCCCN)C(=O)O (H-CAGAK-OH)	2000	–
CC(C)[C@H](NC(=O)[C@@H](N)CS)C(=O)NCC(=O)N[C@@H](C)C(=O)N[C@@H](CCCCN)C(=O)O (H-CVGAK-OH)	> 40000	–
C[C@H](NC(=O)CNC(=O)[C@H](Cc1ccc(O)cc1)NC(=O)[C@@H](N)CS)C(=O)O (H-CYGA-OH)	> 100000	–
C[C@H](NC(=O)CNC(=O)[C@@H](N)Cc1ccc(O)cc1)C(=O)N[C@@H](CCCCN)C(=O)O (H-YGAK-OH)	> 100000	–

The next compounds have a lower IC50 [1] than those just listed; values first:

IC50 [1] [nM]	Structure (SMILES)	also measured
60	COc1ccc(SSC[C@H](N)C(=O)N[C@@H](Cc2ccc(O)cc2)C(=O)NCC(=O)N[C@@H](C)C(=O)N[C@@H](CCCCN)C(=O)O)cc1 (H-C(X1)YGAK-OH)	–
100	C[C@H](NC(=O)CNC(=O)[C@H](Cc1ccc(O)cc1)NC(=O)[C@@H](N)CS)C(=O)N[C@@H](CCCCN)C(=O)O (H-CYGAK-OH)	Activity [2]: inactive; inhibition [3]: 90%; Activity [4]: inactive
240	N=C(N)NCCC[C@H](NC(=O)CNC(=O)[C@H](Cc1ccc(O)cc1)NC(=O)[C@@H](N)CS)C(=O)N[C@@H](CCCCN)C(=O)O (H-CYGRK-OH)	–
290	N=C(N)NCCC[C@H](NC(=O)CNC(=O)[C@H](Cc1ccc(O)cc1)NC(=O)[C@@H](N)CS)C(=O)N[C@@H](CCCCN)C(=O)N[C@@H](CCCCN)C(=O)O (H-CYGRKK-OH)	–
4	CCCC[C@@H](C=O)NC(=O)[C@H](CC(C)C)NC(=O)OCc1ccccc1 [CALPEPTIN]	–
